Laboratory results published in ChEMBL document CHEMBL1926509, “Discovery of pyrazolo[1,5-a]pyridines as p110α-selective PI3 kinase inhibitors” (Bioorg Med Chem, 2012).

Tests used:
[1] = biological target: Phosphatidylinositol 4,5-bisphosphate 3-kinase catalytic subunit alpha isoform (Homo sapiens, UniProt P42336); experiment: Inhibition of recombinant PI3K p110alpha using L-alpha-phosphatidylinositol as substrate and [gamma33P]ATP after 60 mins by thin layer chromatographic technique
Summary of the method: (§1)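 In-house recombinant class Ia PI3K isoform (0.1 µg) with L-α-phosphatidylinositol substrate in lipid kinase buffer (Tris–HCl pH 7.4, NaCl, EDTA), 1% DMSO final. Started with ATP mix (5 mM MgCl₂, 100 µM ATP plus [γ-³³P]ATP), 1 h at room temperature, stopped with 1 M HCl. Lipids extracted in two steps, separated by TLC, read by phosphorimager. Nine inhibitor concentrations; IC50 averaged over two experiments.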

[2] = biological target: T1, Phosphatidylinositol 4,5-bisphosphate 3-kinase catalytic subunit delta isoform (Homo sapiens, UniProt O00329); experiment: Inhibition of recombinant PI3K p110delta using L-alpha-phosphatidylinositol as substrate and [gamma33P]ATP after 60 mins by thin layer chromatographic technique; summary of the method: as §1
T1 sequence (O00329 whole entry): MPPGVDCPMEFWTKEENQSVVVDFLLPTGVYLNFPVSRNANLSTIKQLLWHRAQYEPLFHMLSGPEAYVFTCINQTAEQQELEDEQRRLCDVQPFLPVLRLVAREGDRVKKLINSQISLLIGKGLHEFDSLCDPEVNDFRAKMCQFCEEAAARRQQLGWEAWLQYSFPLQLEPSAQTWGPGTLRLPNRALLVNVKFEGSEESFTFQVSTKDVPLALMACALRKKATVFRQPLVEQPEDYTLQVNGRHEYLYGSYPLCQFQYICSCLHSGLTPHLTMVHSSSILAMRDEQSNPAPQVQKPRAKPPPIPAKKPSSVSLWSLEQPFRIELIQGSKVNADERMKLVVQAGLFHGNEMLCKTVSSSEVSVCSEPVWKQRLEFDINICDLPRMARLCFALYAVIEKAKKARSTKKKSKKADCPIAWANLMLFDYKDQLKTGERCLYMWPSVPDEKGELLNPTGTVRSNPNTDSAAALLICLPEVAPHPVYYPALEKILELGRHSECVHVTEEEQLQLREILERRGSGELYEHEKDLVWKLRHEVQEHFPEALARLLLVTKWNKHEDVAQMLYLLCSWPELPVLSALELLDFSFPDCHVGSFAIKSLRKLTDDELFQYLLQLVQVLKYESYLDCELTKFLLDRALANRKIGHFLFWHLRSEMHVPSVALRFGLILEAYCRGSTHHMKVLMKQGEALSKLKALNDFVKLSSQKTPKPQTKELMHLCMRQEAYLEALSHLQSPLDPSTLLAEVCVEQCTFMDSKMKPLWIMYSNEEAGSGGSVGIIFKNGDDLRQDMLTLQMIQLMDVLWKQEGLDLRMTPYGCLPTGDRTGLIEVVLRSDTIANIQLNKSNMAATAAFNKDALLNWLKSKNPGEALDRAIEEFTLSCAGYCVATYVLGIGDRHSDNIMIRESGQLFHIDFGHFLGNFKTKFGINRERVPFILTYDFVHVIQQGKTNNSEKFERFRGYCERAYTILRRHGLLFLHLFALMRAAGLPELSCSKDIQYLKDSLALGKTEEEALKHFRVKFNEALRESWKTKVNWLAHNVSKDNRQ

[3] = Cytotoxicity against human NZB5 cells expressing wild type p110alpha assessed as inhibition of [3H]thymidine incorporation after 5 days; assay type: functional, cell-based
Summary of the method: (§2)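 Early-passage lab-derived lines in α-MEM with insulin, transferrin, selenite and 5% FBS. Seeded at 1000 cells/well; drug added in 10-fold steps up to 20 µM. Incubated five days under 5% O₂/5% CO₂/90% N₂, with ³H-thymidine (0.04 µCi/well) over the last 6 h. Duplicates per dose; least-squares exponential fit; IC50 is the concentration giving 50% less incorporation.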

[4] = biological target: Phosphatidylinositol 4,5-bisphosphate 3-kinase catalytic subunit beta isoform (Homo sapiens, UniProt P42338); experiment: Inhibition of recombinant PI3K p110beta using L-alpha-phosphatidylinositol as substrate and [gamma33P]ATP after 60 mins by thin layer chromatographic technique; summary of the method: as §1
Sequence of Phosphatidylinositol 4,5-bisphosphate 3-kinase catalytic subunit beta isoform (P42338 whole entry, canonical isoform): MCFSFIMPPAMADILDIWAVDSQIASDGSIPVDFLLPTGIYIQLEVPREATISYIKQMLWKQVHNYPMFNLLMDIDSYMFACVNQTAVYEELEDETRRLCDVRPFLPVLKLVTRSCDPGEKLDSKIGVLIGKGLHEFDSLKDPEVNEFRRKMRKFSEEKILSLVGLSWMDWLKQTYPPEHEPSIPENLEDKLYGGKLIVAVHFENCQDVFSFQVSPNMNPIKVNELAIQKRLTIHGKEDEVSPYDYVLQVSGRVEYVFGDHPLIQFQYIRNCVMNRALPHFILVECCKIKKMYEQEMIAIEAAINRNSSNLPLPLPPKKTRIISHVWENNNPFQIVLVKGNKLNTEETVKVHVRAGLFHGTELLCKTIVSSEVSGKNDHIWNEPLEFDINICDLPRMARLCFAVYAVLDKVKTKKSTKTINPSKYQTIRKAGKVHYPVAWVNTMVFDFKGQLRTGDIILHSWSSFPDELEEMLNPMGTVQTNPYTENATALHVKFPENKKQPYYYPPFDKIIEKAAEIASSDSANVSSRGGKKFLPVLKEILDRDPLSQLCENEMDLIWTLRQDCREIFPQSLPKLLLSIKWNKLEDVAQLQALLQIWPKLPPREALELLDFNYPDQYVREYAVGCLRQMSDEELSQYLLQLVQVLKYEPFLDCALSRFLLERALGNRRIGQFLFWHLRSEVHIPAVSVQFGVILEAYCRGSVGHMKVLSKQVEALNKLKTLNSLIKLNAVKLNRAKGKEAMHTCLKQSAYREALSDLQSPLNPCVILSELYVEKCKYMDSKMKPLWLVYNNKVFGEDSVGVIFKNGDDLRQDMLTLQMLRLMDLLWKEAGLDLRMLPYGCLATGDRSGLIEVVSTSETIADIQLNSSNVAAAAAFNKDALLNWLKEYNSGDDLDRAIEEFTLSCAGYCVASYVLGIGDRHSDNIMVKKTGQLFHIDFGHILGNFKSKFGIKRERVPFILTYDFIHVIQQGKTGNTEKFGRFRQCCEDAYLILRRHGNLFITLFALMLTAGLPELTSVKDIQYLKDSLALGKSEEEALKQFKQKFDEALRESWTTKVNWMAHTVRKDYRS

[5] = Cytotoxicity against human NZOV9 cells expressing p110alpha Y1021C mutant assessed as inhibition of [3H]thymidine incorporation after 5 days; assay type: functional, cell-based; summary of the method: as §2
[6] = Selectivity ratio of IC50 for PI3K p110beta to IC50 for PI3K p110alpha
[7] = Selectivity ratio of IC50 for PI3K p110delta to IC50 for PI3K p110alpha

Sequence of Phosphatidylinositol 4,5-bisphosphate 3-kinase catalytic subunit alpha isoform (P42336 whole entry, canonical isoform): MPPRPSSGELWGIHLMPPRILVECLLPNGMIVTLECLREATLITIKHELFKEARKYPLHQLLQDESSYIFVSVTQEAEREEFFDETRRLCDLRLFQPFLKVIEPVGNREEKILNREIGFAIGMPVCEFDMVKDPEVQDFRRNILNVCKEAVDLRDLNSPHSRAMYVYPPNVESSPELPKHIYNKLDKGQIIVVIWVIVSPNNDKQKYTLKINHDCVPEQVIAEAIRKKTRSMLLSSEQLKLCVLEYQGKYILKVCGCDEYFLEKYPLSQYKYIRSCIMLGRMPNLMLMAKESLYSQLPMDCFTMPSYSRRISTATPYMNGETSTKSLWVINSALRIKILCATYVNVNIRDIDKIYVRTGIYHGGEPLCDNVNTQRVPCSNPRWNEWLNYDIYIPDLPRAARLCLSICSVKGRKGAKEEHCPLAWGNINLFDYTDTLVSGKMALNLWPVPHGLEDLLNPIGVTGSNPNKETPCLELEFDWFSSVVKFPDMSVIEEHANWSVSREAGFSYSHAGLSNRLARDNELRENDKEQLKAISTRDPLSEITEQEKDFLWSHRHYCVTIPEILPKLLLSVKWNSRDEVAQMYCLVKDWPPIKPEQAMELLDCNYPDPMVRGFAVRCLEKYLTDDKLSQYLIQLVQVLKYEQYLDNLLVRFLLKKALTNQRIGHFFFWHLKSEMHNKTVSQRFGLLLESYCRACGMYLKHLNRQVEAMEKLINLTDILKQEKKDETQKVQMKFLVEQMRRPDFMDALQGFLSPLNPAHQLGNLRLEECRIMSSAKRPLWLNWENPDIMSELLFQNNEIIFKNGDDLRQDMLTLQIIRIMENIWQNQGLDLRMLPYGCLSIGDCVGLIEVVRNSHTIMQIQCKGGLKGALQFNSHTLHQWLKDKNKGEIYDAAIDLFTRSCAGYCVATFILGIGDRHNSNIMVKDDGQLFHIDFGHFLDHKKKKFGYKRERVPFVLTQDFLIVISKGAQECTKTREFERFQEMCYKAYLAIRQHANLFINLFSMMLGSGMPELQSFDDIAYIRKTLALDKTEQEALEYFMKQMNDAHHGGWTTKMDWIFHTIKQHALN

| SMILES | IC50 [1] [nM] | IC50 [2] [nM] | IC50 [3] [nM] | IC50 [4] [nM] | IC50 [5] [nM] | Ratio IC50 [6] | Ratio IC50 [7] |
| --- | --- | --- | --- | --- | --- | --- | --- |
| Cc1ccc([N+](=O)[O-])cc1S(=O)(=O)N(C)/N=C/c1cnn2ccc(O)cc12 | 340 | > 1000 | > 20000 | > 1000 | > 20000 | – | – |
| C/C(=N\NS(=O)(=O)c1cc([N+](=O)[O-])ccc1C)c1cnn2ccc(Br)cc12 | 30 | 220 | 420 | 480 | 350 | – | – |
| C#Cc1ccn2ncc(/C=N/N(C)S(=O)(=O)c3cc([N+](=O)[O-])ccc3C)c2c1 | 2.4 | 41 | 160 | 30 | 110 | – | – |
| C/C(=N\N(C)S(=O)(=O)c1cc([N+](=O)[O-])ccc1C)c1cnn2ccc(Br)cc12 | 1200 | > 1000 | > 20000 | > 1000 | > 20000 | – | – |
| Cc1ccc([N+](=O)[O-])cc1S(=O)(=O)N(C)/N=C/c1cnn2cccc(Br)c12 | > 1000 | > 1000 | > 20000 | > 1000 | 6500 | – | – |
| Cc1ccc([N+](=O)[O-])cc1S(=O)(=O)N(C)/N=C/c1cnn2ccc(Cl)cc12 | 2.9 | 90 | – | 390 | 550 | – | – |
| Cc1ccc([N+](=O)[O-])cc1S(=O)(=O)N(C)/N=C/c1cnn2ccc(C3CC3)cc12 | 1100 | > 1000 | 740 | > 1000 | 670 | – | – |
| CC/C(=N\N(C)S(=O)(=O)c1cc([N+](=O)[O-])ccc1C)c1cnn2ccc(C#N)cc12 | 390 | > 1000 | 410 | > 1000 | 3700 | – | – |
| Cc1ccc([N+](=O)[O-])cc1S(=O)(=O)N(C)/N=C/c1cnn2ccc(-c3ccccc3)cc12 | > 1000 | > 1000 | 10000 | > 1000 | 10000 | – | – |
| Cc1ccc([N+](=O)[O-])cc1S(=O)(=O)N(C)/N=C/c1cnn2ccc(C(F)(F)F)cc12 | 150 | > 1000 | 70 | > 1000 | 90 | – | – |
| C/C(=N\N(C)S(=O)(=O)c1cc([N+](=O)[O-])ccc1C)c1cnn2ccc(C#N)cc12 | 80 | 510 | 4400 | 600 | 7500 | – | – |
| Cc1ccc([N+](=O)[O-])cc1S(=O)(=O)N(C)/N=C/c1cnn2cccc(C)c12 | > 1000 | > 1000 | 18000 | > 1000 | > 20000 | – | – |
| CC(=O)Oc1ccn2ncc(/C=N/N(C)S(=O)(=O)c3cc([N+](=O)[O-])ccc3C)c2c1 | 910 | > 1000 | 8200 | > 1000 | 8900 | – | – |
| Cc1ccc([N+](=O)[O-])cc1S(=O)(=O)N(C)/N=C/c1cnn2cc(Br)ccc12 | > 1000 | > 1000 | > 20000 | > 1000 | 4500 | – | – |
| Cc1ccc([N+](=O)[O-])cc1S(=O)(=O)N/N=C/c1cnn2ccc(C#N)cc12 | 13 | 580 | 2600 | 620 | 4900 | – | – |
| CNC(=O)c1ccn2ncc(/C=N/N(C)S(=O)(=O)c3cc([N+](=O)[O-])ccc3C)c2c1 | > 1000 | > 1000 | 10000 | > 1000 | 10000 | – | – |
| C=Cc1ccn2ncc(/C=N/N(C)S(=O)(=O)c3cc([N+](=O)[O-])ccc3C)c2c1 | 130 | > 1000 | 990 | > 1000 | 580 | – | – |

| SMILES | IC50 [1] [nM] | IC50 [2] [nM] | IC50 [3] [nM] | IC50 [4] [nM] | IC50 [5] [nM] | Ratio IC50 [6] | Ratio IC50 [7] |
| --- | --- | --- | --- | --- | --- | --- | --- |
| Cc1ccc([N+](=O)[O-])cc1S(=O)(=O)N(C)/N=C/c1cnn2ccc(C(N)=O)cc12 | 530 | > 1000 | 600 | > 1000 | 10000 | – | – |
| CCc1ccn2ncc(/C=N/N(C)S(=O)(=O)c3cc([N+](=O)[O-])ccc3C)c2c1 | > 1000 | > 1000 | 410 | > 1000 | 560 | – | – |
| CCC/C(=N\N(C)S(=O)(=O)c1cc([N+](=O)[O-])ccc1C)c1cnn2ccc(C#N)cc12 | 610 | > 1000 | 680 | > 1000 | 2300 | – | – |
| CC/C(=N\NS(=O)(=O)c1cc([N+](=O)[O-])ccc1C)c1cnn2ccc(C#N)cc12 | 10 | 440 | 88 | > 1000 | 360 | – | – |
| Cc1ccc2c(/C=N/N(C)S(=O)(=O)c3cc([N+](=O)[O-])ccc3C)cnn2c1 | > 1000 | > 1000 | 10000 | > 1000 | 8000 | – | – |
| COC(=O)c1ccn2ncc(/C=N/N(C)S(=O)(=O)c3cc([N+](=O)[O-])ccc3C)c2c1 | 360 | 690 | 1800 | > 1000 | 1500 | – | – |
| CCC/C(=N\NS(=O)(=O)c1cc([N+](=O)[O-])ccc1C)c1cnn2ccc(C#N)cc12 | 39 | 310 | 370 | > 1000 | 640 | – | – |
| C/C(=N\NS(=O)(=O)c1cc([N+](=O)[O-])ccc1C)c1cnn2ccc(C#N)cc12 | 7 | 900 | 1100 | 410 | 2100 | – | – |
| Cc1ccc([N+](=O)[O-])cc1S(=O)(=O)N(C)/N=C/c1cnn2ccccc12 | 960 | 3400 | 470 | > 10000 | 660 | 60 | 40 |
| Cc1ccc([N+](=O)[O-])cc1S(=O)(=O)N(C)/N=C/c1cnn2ccc(I)cc12 | 16 | 170 | 40 | 370 | 50 | – | – |
| Cc1ccc([N+](=O)[O-])cc1S(=O)(=O)N(C)/N=C/c1cnn2cc(F)c(C#N)cc12 | 45 | 2500 | – | 1800 | – | – | – |
| Cc1ccc([N+](=O)[O-])cc1S(=O)(=O)N(C)/N=C/c1cnn2c(C)cccc12 | 1600 | > 1000 | 6000 | > 1000 | 1200 | – | – |
| COc1ccn2ncc(/C=N/N(C)S(=O)(=O)c3cc([N+](=O)[O-])ccc3C)c2c1 | 190 | > 1000 | 940 | > 1000 | 520 | – | – |
| Cc1ccc([N+](=O)[O-])cc1S(=O)(=O)N(C)/N=C/c1cnn2ccc(Br)cc12 | 3.8 | 150 | 310 | 230 | 50 | – | – |
| Cc1ccc([N+](=O)[O-])cc1S(=O)(=O)N(C)/N=C/c1cnn2ccc(C(=O)N(C)C)cc12 | > 1000 | > 1000 | 10000 | > 1000 | 10000 | – | – |
| Cc1ccn2ncc(/C=N/N(C)S(=O)(=O)c3cc([N+](=O)[O-])ccc3C)c2c1 | 110 | 700 | 50 | > 1000 | 70 | – | – |
